Source: ChEMBL document CHEMBL4673227, “Development of Gleevec Analogues for Reducing Production of β-Amyloid Peptides through Shifting β-Cleavage of Amyloid Precursor Proteins” (J Med Chem, 2019)
The source made the active and inactive calls. No cut-off for these calls is given here.

Key:
[1] = Drug level in C57BL/6J mouse plasma at 50 mg/kg, ip measured after 4 hrs by LC-MS/MS analysis; assay type: ADME, organism-based
In short: (§1)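 Mesylate salts in water ([…], 125 μL) given i.p. at 50 or 150 mg/kg to 8-week-old male C57BL/6J mice. Brain and plasma harvested 4 h post-dose and snap-frozen. Brain homogenized and extracted twice with ethanol, plasma extracted with acetonitrile, both with internal standard. Drug quantified by LC-MS/MS; n = 3 or 4.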

[2] = Drug level in C57BL/6J mouse brain at 50 mg/kg, ip measured after 4 hrs by LC-MS/MS analysis; assay type: ADME, organism-based; details: read-out: Drug uptake; in short: as §1
[3] = Toxicity in mouse N2a695 cells assessed as reduction in cell viability at 5 to 10 uM incubated for 5 hrs; assay type: cell-based; details: n2a695, 5 h, dose 5-10 µM
In short: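 N2a cells exposed to compounds at 10 μM for 5 h alongside the Aβ assay. Cell viability/density compared with DMSO control.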

[4] = Inhibition of beta secretase in mouse N2a695 cells assessed as reduction in A-beta 40 levels incubated for 5 hrs by ELISA; assay type: cell-based; details: N2a695, 5 h
In short: (§2)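 Mouse N2a695 cells (N2a overexpressing human APP695), grown in Opti-MEM/DMEM with 5% FBS and geneticin at 37 °C, 5% CO₂. Cells seeded overnight in 6-well plates, >95% confluent, then given fresh medium with compounds (2.5–10 μM, diluted from DMSO stocks) for 5 h. Secreted Aβ40/Aβ42 measured by ELISA or MSD ELISA against DMSO control; 2–3 experiments averaged.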

[5] = Inhibition of beta secretase in mouse N2a695 cells assessed as reduction in A-beta 42 levels incubated for 5 hrs by ELISA; assay type: cell-based; details: N2a695, 5 h; in short: as §2
N2a695 [6] = assay: Inhibition of beta secretase in mouse N2a695 cells assessed as reduction in A-beta 40 levels at 5 to 10 uM incubated for 5 hrs by ELISA; assay type: cell-based; details: dose 5-10 µM; in short: as §2
N2a695 [7] = assay: Inhibition of beta secretase in mouse N2a695 cells assessed as reduction in A-beta 42 levels at 5 to 10 uM incubated for 5 hrs by ELISA; assay type: cell-based; details: dose 5-10 µM; in short: as §2
N2a695 [8] = assay: Inhibition of beta secretase in mouse N2a695 cells assessed as reduction in A-beta 42 levels at 10 uM incubated for 5 hrs by ELISA; assay type: cell-based; in short: as §2
N2a [9] = assay: Inhibition of gamma secretase in mouse N2a cells expressing FL APP695 assessed as reduction of A-beta levels at 1 uM incubated for 5 hrs by MSD-ELISA; assay type: cell-based
N2a [10] = assay: Inhibition of beta secretase in mouse N2a cells expressing FL APP695 assessed as reduction of A-beta levels at 2 uM incubated for 5 hrs by MSD-ELISA
[11] = Stability in human liver microsomes assessed as parent compound remaining level at 1 uM after 1 hrs by HPLC-MS/MS analysis; assay type: ADME, Microsome; details: read-out: Stabilty
[12] = Stability in human liver microsomes assessed as parent compound remaining level at 10 uM after 1 hrs by HPLC-MS/MS analysis; assay type: ADME, Microsome; details: read-out: Stabilty
[13] = Stability in mouse liver microsomes assessed as parent compound remaining level at 10 uM after 1 hrs by HPLC-MS/MS analysis; assay type: ADME, Microsome; details: read-out: Stabilty
[14] = Stability in mouse liver microsomes assessed as parent compound remaining level at 1 uM after 1 hrs by HPLC-MS/MS analysis; assay type: ADME, Microsome; details: read-out: Stabilty
[15] = Stability in human liver microsomes assessed as parent compound remaining level at 10 uM after 0.5 hrs by HPLC-MS/MS analysis; assay type: ADME, Microsome; details: read-out: Stabilty
[16] = Stability in human liver microsomes assessed as parent compound remaining level at 1 uM after 0.5 hrs by HPLC-MS/MS analysis; assay type: ADME, Microsome; details: read-out: Stabilty
[17] = Stability in mouse liver microsomes assessed as parent compound remaining level at 10 uM after 0.5 hrs by HPLC-MS/MS analysis; assay type: ADME, Microsome; details: read-out: Stabilty
[18] = Stability in mouse liver microsomes assessed as parent compound remaining level at 1 uM after 0.5 hrs by HPLC-MS/MS analysis; assay type: ADME, Microsome; details: read-out: Stabilty
N2a [19] = assay: Inhibition of gamma secretase in mouse N2a cells expressing APP-C99 assessed as reduction of A-beta42 levels at 10 uM incubated for 5 hrs by MSD-ELISA relative to control; assay type: cell-based
In short: (§3)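 N2a cells transfected with plasmids for full-length APP695 or APP-C99. After 48 h, fresh medium with compounds (10 μM) added for 5 h. Supernatant Aβ40, Aβ42, sAPPα and sAPPβ measured by MSD ELISA against DMSO; BACE IV (2 μM) and DAPT (1 μM) run alongside.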

N2a [20] = assay: Inhibition of gamma secretase in mouse N2a cells expressing APP-C99 assessed as reduction of A-beta40 levels at 10 uM incubated for 5 hrs by MSD-ELISA relative to control; assay type: cell-based; in short: as §3
[21] = Drug level in C57BL/6J mouse plasma at 150 mg/kg, ip measured after 4 hrs by LC-MS/MS analysis; assay type: ADME, organism-based; in short: as §1
[22] = Drug level in C57BL/6J mouse brain at 150 mg/kg, ip measured after 4 hrs by LC-MS/MS analysis; assay type: ADME, organism-based; details: read-out: Drug uptake; in short: as §1
[23] = Drug level in brain of wild-type mouse at 50 mg/kg, po after 6 hrs by LC-MS/MS analysis; details: in vivo
[24] = Drug level in brain of wild-type mouse at 50 mg/kg, po after 12 hrs by LC-MS/MS analysis; details: in vivo
[25] = Drug level in plasma of wild-type mouse at 50 mg/kg, po after 24 hrs by LC-MS/MS analysis; details: in vivo
[26] = Drug level in plasma of wild-type mouse at 50 mg/kg, po after 12 hrs by LC-MS/MS analysis; details: in vivo
[27] = Toxicity in mouse up to 150 mg/kg, po QD for 5 days; assay type: organism-based; details: in vivo, 120 h, time 5 day
In short: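 Wild-type mice given the compound by oral gavage, increasing amounts up to 150 mg/kg once daily for 5 days. Animals observed for signs of toxicity.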

N2a695 [28] = assay: Inhibition of beta secretase in mouse N2a695 cells assessed as reduction in A-beta 40 levels at 5 uM treated 1 hr after BACE IV treatment and further incubated for 5 hrs by ELISA; assay type: cell-based
In short: (§4)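 N2a695 cells pretreated with BACE IV for 1 h, then treated with compound plus BACE IV for 5 h. Secreted Aβ40 and Aβ42 measured by ELISA.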

N2a695 [29] = assay: Inhibition of beta secretase in mouse N2a695 cells assessed as reduction in A-beta 42 levels at 5 uM treated 1 hr after BACE IV treatment and further incubated for 5 hrs by ELISA; assay type: cell-based; in short: as §4
Mus musculus [30] = assay: Inhibition of FA-soluble A-beta-40 levels in 2xTg AD mouse model at 100 mg/kg, po BID for 4 days and once daily on day 5 by ELISA; assay type: functional, organism-based; details: time 5.0 day
In short: (§5)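 2xTg AD females (APP Swedish/PS1ΔE9), 5 months old, n = 7 per group. 2a-mesylate 20 mg/mL in water with 0.1% methylcellulose, 100 mg/kg by gavage, or vehicle, twice daily 8 h apart for 4 days, then once on day 5. Euthanized 4 h after last dose. Left hemisphere homogenized in 1% Triton X-100 TBS (pH 7.4), then insoluble Aβ extracted with 70% formic acid and measured by ELISA.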

Mus musculus [31] = assay: Inhibition of FA-soluble A-beta-42 levels in 2xTg AD mouse model at 100 mg/kg, po BID for 4 days and once daily on day 5 by ELISA; assay type: functional, organism-based; in short: as §5

concentration at 4 h [1] [µM]	concentration at 4 h [2] [ng/g]	IC50 [4] [µM]	IC50 [5] [µM]	Compound	Activity [3]	inhibition (N2a695 [6])	inhibition (N2a695 [7])	other results
2.3	39	> 5	> 5	Cc1ccc(NC(=O)c2ccc(C3CCCN(C)C3)cc2)cc1Nc1nccc(-c2cccnc2)n1 (configuration not stated)	Non-Toxic	Active	Active	–
0.1	< 1	–	–	CS(=O)(=O)O.Cc1ccc(NC(=O)c2ccc(CN3CCN(C)CC3)cc2)cc1Nc1nccc(-c2cccnc2)n1 [IMATINIB MESYLATE]	–	–	–	remaining at 1 h, 1 µM [11]: 15.9%; remaining at 1 h, 10 µM [12]: 66.4%; remaining at 1 h, 10 µM [13]: 5.1%; remaining at 1 h, 1 µM [14]: 1.7%; remaining at 0.5 h, 10 µM [15]: 95.4%; remaining at 0.5 h, 1 µM [16]: 40.4%; remaining at 0.5 h, 10 µM [17]: 22.5%; remaining at 0.5 h, 1 µM [18]: 7.3%
2.5	27	> 5	> 5	Cc1ccc(NC(=O)c2ccc(CCN(C)C)cc2)cc1Nc1nccc(-c2cccnc2)n1 [listing 1 of 2 here]	Non-Toxic	–	–	Activity [27]: Non-Toxic; remaining at 1 h, 1 µM [11]: 29.2%; remaining at 1 h, 10 µM [12]: 56.5%; remaining at 1 h, 10 µM [13]: 2.3%; remaining at 1 h, 1 µM [14]: 1.3%; remaining at 0.5 h, 10 µM [15]: 77.1%; remaining at 0.5 h, 1 µM [16]: 61.9%; remaining at 0.5 h, 10 µM [17]: 15.1%; remaining at 0.5 h, 1 µM [18]: 7.9%
1	21	> 5	> 5	Cc1ccc(NC(=O)c2ccc(N3CCN(C)CC3)cc2)cc1Nc1nccc(-c2cccnc2)n1	Non-Toxic	Active	Active	–
–	127	> 5	> 5	Cc1ccc(NC(=O)c2ccc(C3CCN(C)CC3)cc2)cc1Nc1nccc(-c2cccnc2)n1	Non-Toxic	Active	Active	–

Second part, the compound before the results:

Compound	concentration at 4 h [1] [µM]	concentration at 4 h [2] [ng/g]	IC50 [4] [µM]	IC50 [5] [µM]	Activity [3]	inhibition (N2a695 [6])	inhibition (N2a695 [7])	other results
CNCCc1ccc(C(=O)Nc2ccc(C)c(Nc3nccc(-c4cccnc4)n3)c2)cc1	–	–	–	–	–	–	–	inhibition (N2a695 [8]): Active
C[C@H](NC(=O)Cc1cc(F)cc(F)c1)C(=O)N[C@H](C(=O)OC(C)(C)C)c1ccccc1	–	–	–	–	–	–	–	inhibition (N2a [9]): Active; inhibition (N2a [10]): Active
Cc1ccc(NC(=O)c2ccc(CCN(C)C)cc2C(F)(F)F)cc1Nc1nccc(-c2cccnc2)n1	–	–	> 5	> 5	Non-Toxic	Active	Active	inhibition (N2a [19]): 25%; inhibition (N2a [20]): 25%; concentration at 4 h [21]: 11.6 µM; concentration at 4 h [22]: 60 ng/g
Cc1ccc(NC(=O)c2ccc(CCN)cc2)cc1Nc1nccc(-c2cccnc2)n1	–	–	–	–	–	–	–	inhibition (N2a695 [8]): Active
CS(=O)(=O)O.Cc1ccc(NC(=O)c2ccc(CCN(C)C)cc2)cc1Nc1nccc(-c2cccnc2)n1	–	–	–	–	–	–	–	Drug uptake [23]: Active; Drug uptake [24]: Not Active; Drug uptake [25]: Not Active; Drug uptake [26]: Active
Cc1ccc(NC(=O)c2ccc(CCN(C)C)cc2)cc1Nc1nccc(-c2cccnc2)n1 [listing 2 of 2 here]	–	–	–	–	–	Active	Active	inhibition (N2a695 [28]): Active; inhibition (N2a695 [29]): Active; inhibition (Mus musculus [30]): Active; inhibition (Mus musculus [31]): Active
